Hits are enriched below; roughly 2.3% of the tested compounds scored in any of these assays.
Arr AP2 block: inhibitors of human beta-arrestin and AP2 interaction; FITC-arrestin peptide / GST-AP2 beads, flow cytometry; AP2 beta2 appendage carries R879A mutation; inhibition, % at 10 µM; actives 0.31% (n = 340,000);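 active means inhibition above a set limit, near 3 SD of compounds lacking own fluorescence, cut at about 54% in these data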
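System: GST-AP2 R879A glutathione beads | Also added: FITC-arrestin peptide, 50 nM | Times: 12 min plus 1 h, RT | Signal: Bead flow cytometry, FITC channel | Buffer or medium: PBS with 0.05% Tween 20 and 0.1% BSA | Read-out basis: Percent drop in bead-associated FITC signal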
MEKK3 PB1 HTS: modulators (inhibitors or enhancers) of MEK5 binding to human MEKK3 PB1 domain; bead-based flow cytometry, Alexa488-MEK5 binding to MEKK3; actives lie on both sides; 0 = blocked by unlabeled MEK5, 100 = vehicle; binding response (% of control), % at 10 µM; actives 1.4% (n = 290,000);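 active means binding response more than 3 SD above or below the average of its plate-row segment, actives on both sides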;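 further: Alexa488 bead fluorescence after subtracting the streptavidin-only scavenger bead signal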
Target sequence (Q99759 whole entry, looked up, the tested form may be a part): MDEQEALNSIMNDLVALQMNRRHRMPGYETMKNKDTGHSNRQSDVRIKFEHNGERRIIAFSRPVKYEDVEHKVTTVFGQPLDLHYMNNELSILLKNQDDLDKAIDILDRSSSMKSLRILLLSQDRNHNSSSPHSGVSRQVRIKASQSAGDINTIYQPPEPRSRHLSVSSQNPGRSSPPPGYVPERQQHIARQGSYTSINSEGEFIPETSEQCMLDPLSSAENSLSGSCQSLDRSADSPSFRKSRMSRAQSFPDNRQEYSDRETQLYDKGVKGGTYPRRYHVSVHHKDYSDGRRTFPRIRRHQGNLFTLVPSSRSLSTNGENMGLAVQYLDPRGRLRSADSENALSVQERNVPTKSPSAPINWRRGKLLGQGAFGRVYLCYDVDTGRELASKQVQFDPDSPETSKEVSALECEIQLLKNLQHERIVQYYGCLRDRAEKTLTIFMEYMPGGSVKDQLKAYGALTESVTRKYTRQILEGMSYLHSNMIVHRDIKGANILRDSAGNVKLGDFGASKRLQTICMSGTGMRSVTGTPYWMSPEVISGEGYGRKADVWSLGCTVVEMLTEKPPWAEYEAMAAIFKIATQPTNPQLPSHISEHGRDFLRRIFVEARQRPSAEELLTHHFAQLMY
MEKK2 mut-MEK5: signal of MEK5 binding to mutant human MEKK2 PB1 domain; bead flow cytometry, Alexa488-MEK5 binding to MEKK2 mutant; percent response, % at 10 µM; actives 0.35% (n = 290,000); in the data active means percent response above about 24%, passing the limit was not always enough
MEKK2wt PB1 HTS: raises or lowers MEK5 binding to wildtype human MEKK2 PB1 domain; bead flow cytometry, Alexa488-MEK5 binding to MEKK2 WT; actives lie on both sides; binding response (% of control), % at 10 µM; actives 1.1% (n = 290,000); in the data active means binding response below about 67% or above about 130%
MEKK2wt confirm: raises or lowers MEK5 binding to wildtype human MEKK2, retest | shares compounds with MEKK3 PB1 HTS | bead flow cytometry, Alexa488-MEK5 binding to MEKK2 WT; actives lie on both sides | binding response (% of control), % at 10 µM | actives 2.4% (n = 5,900) | AID 1892; in the data active means binding response below about 16% or above about 210%; inactive means in between
MEKK2mut confirm: signal of MEK5 binding to mutant human MEKK2, retest | shares compounds with MEKK3 PB1 HTS | bead flow cytometry, Alexa488-MEK5 binding to MEKK2 mutant | AID 1893 | actives 2% (n = 5,900) | percent response, % at 10 µM; in the data active means percent response mostly above about 71%, no sharp cut-off; inactive means mostly below about 38%;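 further: higher means compound restores mutant binding toward wildtype level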
MEKK3-MEK5 inh: MEKK3-MEK5 PB1 inhibition, single concentration confirmation; shares compounds with MEKK3 PB1 HTS; bead flow cytometry, Alexa488-MEK5 binding to MEKK3; stronger effect = lower value; binding response (% of control), % at 10 µM; actives 1.8% (n = 5,900);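 active means binding response below 72% of control, or above a set upper limit, though filed actives all read lower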
Large screens that a line does not name were inactive (follow-up assays come after a bar, where shown); [ ] = remark or other dose.

CN(Cc1ccccc1)C(=O)COC(=O)c1cc(NS(=O)(=O)c2cccs2)ccc1O	none
Fc1ccc(NC(=S)Nc2cc(Cl)ccc2Cl)cc1	none
CC(=O)c1ccc(N2CC(C)(C)C2=O)cc1	none
CCCC(=O)C1=C(O)C(C(=O)OC)C(C)(C)CC1=NCCc1ccc(OC)c(OC)c1 (configuration not stated)	MEKK3 PB1 HTS 72.0[inhibitor] | MEKK2wt confirm inactive | MEKK2mut confirm inactive | MEKK3-MEK5 inh inactive
CCOC(=O)C1=C(NC(=S)NC(=O)c2ccccc2)c2ccccc2CC1C(C)C (configuration not stated)	none
COc1cccc(CN(C)C(=O)c2csc3c2CCCC3)c1OC	none
Cc1nnc(SCC(=O)Nc2cc(C(C)(C)C)nn2-c2ccccc2)s1	none
CCOc1ccc(OCC(=O)Nc2ccc(OC)cc2)cc1	none
CCOc1ccc(C(=O)Nc2ccc3nc(N4CCN(CC)CC4)cc(C)c3c2)cc1	MEKK2wt PB1 HTS 148 | MEKK2wt confirm inactive | MEKK2mut confirm inactive | MEKK3-MEK5 inh inactive
O=C(NCC1CCCO1)c1cc2ccccc2nc1Cl (configuration not stated)	none
FC(F)(F)c1cc(-c2ccco2)nc(NCc2cccs2)n1	MEKK3 PB1 HTS 122.0 | MEKK2wt confirm inactive | MEKK2mut confirm inactive | MEKK3-MEK5 inh inactive
O=C(CSc1ccc2ccccc2c1)NC1CCCc2ccccc21 (configuration not stated)	MEKK3 PB1 HTS 130.0 | MEKK2wt confirm inactive | MEKK2mut confirm inactive | MEKK3-MEK5 inh inactive
CCN1CCN(Cc2ccc(NC(=O)c3cc(NC(=O)c4cnn(-c5ccccc5)c4N)cc(OC)c3)cc2C(F)(F)F)CC1	MEKK2 mut-MEK5 53, MEKK2wt PB1 HTS 151 | MEKK2wt confirm 214 | MEKK2mut confirm inactive | MEKK3-MEK5 inh inactive
COc1ccc(-c2nc(NC(=O)Cn3c(=O)oc4ccccc43)sc2C)cc1	MEKK3 PB1 HTS 143 | MEKK2wt confirm inactive | MEKK2mut confirm inactive | MEKK3-MEK5 inh inactive
COc1ccccc1-n1c(CNc2c(C)cccc2C)nnc1SCC(=O)N1CCOCC1	MEKK3 PB1 HTS 122 | MEKK2wt confirm inactive | MEKK2mut confirm inactive | MEKK3-MEK5 inh inactive
COc1cccc(NC(=O)C2CCCN2C(=O)Nc2ccccc2F)c1 (configuration not stated)	MEKK3 PB1 HTS 1.0[inhibitor], MEKK2wt PB1 HTS -2.0[inhibitor] | MEKK2wt confirm inactive | MEKK2mut confirm inactive | MEKK3-MEK5 inh inactive
O=C(Nc1cc(C(F)(F)F)ccc1N1CCCC1)C1=COCCO1	none (no result: MEKK3 PB1 HTS, MEKK2 mut-MEK5, MEKK2wt PB1 HTS)
C[C@H](NC(=O)N1CCn2c1nc1ccccc12)C(=O)N1CCCCC1	none
CCN1CCN(Cc2ccc(NC(=O)c3ccc(C)c(NC(=O)C(=O)c4c[nH]c5ccccc45)c3)cc2C(F)(F)F)CC1	MEKK2 mut-MEK5 95, MEKK2wt PB1 HTS 301 | MEKK2wt confirm 239 | MEKK2mut confirm 172 | MEKK3-MEK5 inh inactive
C#CCOCCOCCOCCNc1nc(N2CCN(C(=O)[C@H](Cc3ccc(O)cc3)n3cc([C@@H](N)C(C)CC)nn3)CC2)nc(N2CCN(C(=O)[C@H](Cc3cc4ccccc4[nH]3)n3cc([C@@H](N)CC(C)C)nn3)CC2)n1 (some centres not stated)	MEKK2 mut-MEK5 73, MEKK2wt PB1 HTS 224 (no result: Arr AP2 block) | MEKK2wt confirm 231 | MEKK2mut confirm 117 | MEKK3-MEK5 inh inactive
Cc1c(C)c2ccc(OCC(=O)N3CC[C@@]4(O)CCCC[C@H]4C3)cc2oc1=O	none
O=C(CCCn1c(=O)[nH]c2ccsc2c1=O)Nc1ccc(F)cc1	MEKK3 PB1 HTS 54.0[inhibitor] | MEKK2wt confirm inactive | MEKK2mut confirm inactive | MEKK3-MEK5 inh inactive
CCN1CCCC1CNc1ncnc2c1[nH]c1ccc(Cl)cc12 (configuration not stated)	MEKK2 mut-MEK5 35.0 | MEKK2wt confirm inactive | MEKK2mut confirm inactive | MEKK3-MEK5 inh inactive
c1ccc(Nc2nc(NCc3ccco3)c3ccccc3n2)cc1	MEKK2wt PB1 HTS 174 | MEKK2wt confirm inactive | MEKK2mut confirm inactive | MEKK3-MEK5 inh inactive
CCOC(=O)/C=C1\SC(C)C(=O)N1CC(=O)N(CCC#N)c1ccccc1 (configuration not stated)	none (no result: MEKK3 PB1 HTS, MEKK2 mut-MEK5, MEKK2wt PB1 HTS)
Cc1cc(C)c(S(=O)(=O)Nc2ccc(Cl)cn2)c(C)c1	none
C/C(=N\NC(=O)COc1cccc2ccccc12)c1cccs1	none
O=C(Nc1nnc(-c2ccncc2)o1)c1cccc(N2C(=O)CCC2=O)c1	none
FC(F)(F)c1ccccc1/C=N/n1c(COc2ccccc2)n[nH]c1=S	none
C#CCOCCOCCOCCNc1nc(N2CCN(C(=O)[C@H](Cc3cc4ccccc4[nH]3)n3cc([C@@H](N)C(C)CC)nn3)CC2)nc(N2CCN(C(=O)[C@H](Cc3cc4ccccc4[nH]3)n3cc([C@@H](N)Cc4ccc(O)cc4)nn3)CC2)n1 (some centres not stated)	MEKK2 mut-MEK5 162, MEKK2wt PB1 HTS 313 (no result: Arr AP2 block) | MEKK2wt confirm 266 | MEKK2mut confirm 104 | MEKK3-MEK5 inh inactive
CN(C)c1ccc(C(=O)n2nnc3ccccc32)cc1	MEKK3 PB1 HTS 1.0[inhibitor], MEKK2wt PB1 HTS -7.0[inhibitor] | MEKK2wt confirm inactive | MEKK2mut confirm inactive | MEKK3-MEK5 inh inactive
CCCCCCCCCCCC(=O)N1CC(=O)NC(=O)C1	none
O=C(NCC(=O)N(c1cccc(F)c1)C(C(=O)NC1CCCC1)c1cccnc1)c1cccs1 (configuration not stated)	MEKK3 PB1 HTS 129.0 | MEKK2wt confirm inactive | MEKK2mut confirm inactive | MEKK3-MEK5 inh inactive
Cc1cccc(-c2nnc(SCC(=O)C(C)(C)C)n2C)c1	none
CN(C(=O)c1ccc(Br)o1)C1(C)CCS(=O)(=O)C1 (configuration not stated)	none
Cc1nnc(Nc2ccccc2)n(N)c1=O	MEKK3 PB1 HTS 0.0[inhibitor], MEKK2wt PB1 HTS -1.0[inhibitor] | MEKK2wt confirm inactive | MEKK2mut confirm inactive | MEKK3-MEK5 inh inactive
CSc1nnc(NC(=O)c2ccc(S(=O)(=O)N3CCOCC3)cc2)s1	none
COC(=O)c1ccccc1NC(=O)NN1CCN(C)CC1	none
Cc1sc(NC(=O)CN2C(=O)NC3(CCCC3)C2=O)nc1-c1ccc(F)cc1	none (no result: MEKK3 PB1 HTS, MEKK2 mut-MEK5, MEKK2wt PB1 HTS)
O=C(C[n+]1cc(Br)cc2ccccc21)c1ccc(Br)cc1	none
COc1ccc(-c2oc3ncnc(NCCCN(C)C)c3c2-c2ccc(OC)cc2)cc1	MEKK2 mut-MEK5 30.0, MEKK2wt PB1 HTS 171.0 | MEKK2wt confirm inactive | MEKK2mut confirm inactive | MEKK3-MEK5 inh inactive
Fc1ccccc1CNC(=S)Nc1cccc(C(F)(F)F)c1	MEKK3 PB1 HTS 134 | MEKK2wt confirm inactive | MEKK2mut confirm inactive | MEKK3-MEK5 inh inactive
COc1ccc2[nH]c3c(=O)n(Cc4ccc(C(=O)NCC5CCCO5)cc4)c(=S)[nH]c3c2c1 (configuration not stated)	MEKK2 mut-MEK5 178 | MEKK2wt confirm inactive | MEKK2mut confirm inactive | MEKK3-MEK5 inh inactive
CCc1ccc2c(c1)C(c1ccc(N3CCOCC3)cc1)=NNC(c1ccncc1)=N2	MEKK3 PB1 HTS 148.0 | MEKK2wt confirm inactive | MEKK2mut confirm inactive | MEKK3-MEK5 inh inactive
CCCC[C@@H](CNC)NC[C@H](Cc1ccc(O)cc1)NCCc1ccc(OCC)cc1	MEKK2wt PB1 HTS 153 | MEKK2wt confirm inactive | MEKK2mut confirm inactive | MEKK3-MEK5 inh inactive
